Measurements published in paper PMC7379967 (The Febs Journal, 2018).

Molecular target: human neutrophil proMMP‐9 (Homo sapiens, UniProt P14780)
Format: biochemical
Conditions: zymography
In short: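 Neutrophil proMMP-9 was incubated with recombinant human MMP-3 catalytic domain (enzyme/substrate 1/20), either alone or with galectin-3 (proMMP-9/galectin-3 1/10). Samples were taken at 0, 0.16, 0.5, 1, 2 and 3 h. Galectins were expressed in E. coli BL21-AI and affinity-purified on α-lactose agarose. Conversion to active MMP-9 was read by gelatin zymography, with recombinant proMMP-9 standard loaded as a reference.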

human neutrophil proMMP‐9, sequence (P14780 20-707 limits assumed): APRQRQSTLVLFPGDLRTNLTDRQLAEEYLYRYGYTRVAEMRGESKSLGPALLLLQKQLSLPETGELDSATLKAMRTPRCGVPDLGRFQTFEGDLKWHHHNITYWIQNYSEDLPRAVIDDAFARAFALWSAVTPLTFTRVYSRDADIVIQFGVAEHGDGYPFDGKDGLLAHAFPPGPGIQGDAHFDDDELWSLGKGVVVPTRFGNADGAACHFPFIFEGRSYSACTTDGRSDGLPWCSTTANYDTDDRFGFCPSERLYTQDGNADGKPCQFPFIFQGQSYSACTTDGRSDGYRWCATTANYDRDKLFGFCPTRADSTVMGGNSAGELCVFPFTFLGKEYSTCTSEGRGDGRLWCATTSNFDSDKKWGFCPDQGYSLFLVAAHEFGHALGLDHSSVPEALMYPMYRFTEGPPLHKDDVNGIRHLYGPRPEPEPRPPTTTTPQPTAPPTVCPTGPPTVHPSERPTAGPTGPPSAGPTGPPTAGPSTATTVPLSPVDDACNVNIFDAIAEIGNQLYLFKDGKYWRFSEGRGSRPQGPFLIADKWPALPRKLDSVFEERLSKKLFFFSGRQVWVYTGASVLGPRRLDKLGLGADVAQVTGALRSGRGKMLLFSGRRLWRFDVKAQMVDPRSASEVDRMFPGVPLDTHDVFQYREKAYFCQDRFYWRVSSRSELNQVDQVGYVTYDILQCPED

- effect on stepwise activation of neutrophil proMMP‐9 by MMP‐3 (cdMMP‐3 1/20, proMMP‐9/galectin‐3 1/10, 0-3 h, Fig. 9A): reduced
- effect on activation of neutrophil proMMP‐9 by MMP‐3, overnight incubation (overnight, proMMP‐9/galectin‐3 1/10, Fig. 9B): prevented activation by MMP‐3
Substance: galectin‐3: human galectin‐3 (Met1‐Ile250) fused to C‐terminal tag SG(H)6SC, expressed in E. coli
